Compound activity: PubChem, Broad Institute
An excerpt weighted towards active compounds, which were near 2.5% of everything screened.
PAX8 inh HTS: inhibitors of PAX8-driven TPO luciferase reporter, primary screen, RMG-I cells, single concentration; SteadyGlo, 24 h; hit rate 1.2% among 360,000; inhibition, % at 12.6 µM; AID 652154, 2013;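 active means mean replicate inhibition at least 60% with every replicate also reaching 60%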;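 further: luciferase light reporting Pax8 driven TPO promoter activity; plate controls were median of neutral control wells for no effect and mitoxantrone controls for full effect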
MLL AF4-AF9 inh: inhibitors of AF4 peptide binding to AF9, primary screen, biochemical, AlphaScreen, biotin-AF4 peptide, FLAG-AF9, single point | inhibition, % at 10 µM | hit rate 0.47% among 350,000 | AID 651704, 2012;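 active means every replicate reaching a set inhibition limit, whatever the replicate mean, cut at about 25% in these data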;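 further: 0% = plate neutral control median and 100% = total signal loss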
Target sequence (P42568 whole entry, looked up): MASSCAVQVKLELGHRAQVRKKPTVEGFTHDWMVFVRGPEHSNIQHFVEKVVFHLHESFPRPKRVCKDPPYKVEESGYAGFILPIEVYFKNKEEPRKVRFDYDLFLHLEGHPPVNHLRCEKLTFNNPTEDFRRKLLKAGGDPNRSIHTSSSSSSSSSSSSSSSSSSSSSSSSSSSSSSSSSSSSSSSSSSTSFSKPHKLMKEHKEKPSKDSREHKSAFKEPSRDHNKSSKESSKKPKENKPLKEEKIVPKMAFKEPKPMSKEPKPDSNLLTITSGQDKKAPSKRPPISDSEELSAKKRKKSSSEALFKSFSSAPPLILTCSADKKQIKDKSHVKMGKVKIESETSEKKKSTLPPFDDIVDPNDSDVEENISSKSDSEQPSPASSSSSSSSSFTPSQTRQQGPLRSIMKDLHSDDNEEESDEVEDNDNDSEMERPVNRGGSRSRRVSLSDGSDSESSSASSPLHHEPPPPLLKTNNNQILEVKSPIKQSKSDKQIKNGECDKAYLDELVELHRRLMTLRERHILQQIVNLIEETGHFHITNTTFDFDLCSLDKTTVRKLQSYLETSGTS
HIV Env fusion: inhibitors of HIV-1 Env-driven cell-cell fusion, primary screen, HeLa-JRFL effector, CEM21 target cells, luciferase | inhibition, % at 12.3 µM | hit rate 1.1% among 360,000 | AID 651610, 2012;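 active means mean replicate inhibition score of at least 50 and every replicate individually at or above 50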;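 further: 0% = plate neutral controls and 100% = maraviroc near 300 nM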
EWS-Fli inh: EWS/Fli-driven NR0B1 reporter inhibitors, primary screen, A673 cells, NR0B1 luciferase, luminescence, MLPCN library | viability-normalised | inhibition, % at 12.6 µM | hit rate 0.67% among 350,000 | AID 651661, 2012;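 active means mean inhibition of at least 50% after viability correction, with every replicate also passing that limit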;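 further: firefly luciferase signal divided by Alamar Blue viability fluorescence both relative to DMSO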
FN deposit inh: inhibitors of fibronectin matrix deposition, primary screen, AH1F cells, Alexa488-fibronectin fluorescence, plate reader; inhibition, % at 12.6 µM; hit rate 0.086% among 350,000; AH1F fibroblasts, overnight;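 active means mean inhibition across replicates of 30% or more, regardless of how many single replicates reach that level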;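 further: positive control wells lacked labelled fibronectin entirely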
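test system = AH1F fibroblasts assembling fluorescent fibronectin matrix | quantity = 10000 AH1F cells per well | buffer or medium = DMEM plus 2% serum, read in PBS | doses = single dose, pinned | incubation = 1 h cell attachment, overnight exposure to compound and label | detection = fluorescence at 485 nm excitation, 525 nm emission | read-out basis = inhibition from reduced deposited-fibronectin fluorescence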
Glyco luc inh: increase of ERlucT glycosylation luciferase signal, primary screen, N-linked glycosylation inhibitor project, D54 ERlucT cells, luminescence, set 2. D54 ERlucT glycosylation luciferase reporter, 24 h; percent of 100 nM tunicamycin response. reporter increase, % at 12.5 µM. hit rate 0.23% among 360,000;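 active means mean luciferase reporter signal, scaled so untreated is 0 and the glycosylation-blocking control 100, at or above a set limit in every replicate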;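 further: luciferase carries N-glycosylation sites so blocking glycosylation raises the light; 0% = median of neutral control wells and 100% = median of 100 nM tunicamycin wells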
* marks the source's active call; other numbers are inactive results; i = inactive; . = not tested or not shown; [ ] = another dose, or the depositor's remark.

SMILES | PAX8 inh HTS | MLL AF4-AF9 inh | HIV Env fusion | EWS-Fli inh | FN deposit inh | Glyco luc inh
C[C@H](CO)N1C[C@H](C)[C@H](CN(C)Cc2ccc(Cl)c(Cl)c2)Oc2ccc(N(C)C)cc2C1=O | 15 | 32* | 6[16.7 µM] | -3 | -18 | .
COc1ccc(CN(C)C[C@H]2OCCCC[C@@H](C)Oc3ccc(NC(=O)Nc4ccc(F)cc4)cc3C(=O)N([C@@H](C)CO)C[C@@H]2C)cc1 | 85* | 22 | -77[16.7 µM] | -12 | . | .
CCOC(=O)c1c(NC(=O)CN2C(=O)NC3(CCCCC3C)C2=O)sc(C)c1C (stereo not given) | 16 | . | 15 | . | -1 | 7
CCOc1ccc2c(c1)C(C)=CC(C)(C)N2S(=O)(=O)c1ccc(NC(C)=O)cc1 | 88* | -4 | -135 | 47 | -38 | 19
O=C(CCl)N1c2ccccc2OCC1c1ccccc1 (stereo not given) | -1 | -6 | 22 | 0 | 4 | 3
C[C@H]1CN([C@@H](C)CO)C(=O)c2cc(N(C)C)ccc2O[C@@H]1CN(C)Cc1ccc(Oc2ccccc2)cc1 | 13 | 40* | -9[16.7 µM] | 10 | -8 | .
COc1ccc2cc(CCNC(=O)C(C)C)c(=O)[nH]c2c1 | -10 | 31* | -15 | -11 | -1 | 4
C[C@@H]1CCCCO[C@@H](CN(C)S(=O)(=O)c2ccccc2)[C@H](C)CN([C@H](C)CO)C(=O)c2cc(NS(=O)(=O)c3ccc(Cl)cc3)ccc2O1 | 66* | 0 | -2[16.7 µM] | 8 | 5 | .
COc1ccc(/C=C2\CN(Cc3ccccc3)C/C(=C\c3ccc(OC)c(O)c3)C2=O)cc1O | 90* | 4 | i | 62* | -2 | -20
COc1c(O[C@@H]2O[C@H](CO)[C@@H](O)[C@H](O)[C@H]2O)cc2c(c1OC)-c1ccc(SC)c(=O)cc1C(NC(C)=O)CC2 (stereo not given in full) | -3 | 1 | -16 | 6 | -16 | 2
CCCN(C)C[C@H]1Oc2ncc(-c3cccc(C#N)c3)cc2C(=O)N([C@@H](C)CO)C[C@@H]1C | . | 0 | 5[16.7 µM] | -4 | 11 | .
COc1ccc2c3c([nH]c2c1)[C@H](CO)N(C(=O)c1ccncc1)CC31CN(C(=O)Nc2cccc(F)c2)C1 | . | 2 | . | 19 | . | .
Cc1nc2sc(C(c3ccco3)N3CCN(c4ccccc4)CC3)c(O)n2n1 (stereo not given) | 14 | 1 | 32 | 1 | 9 | 4
CCn1c(=NC(=O)CS(=O)(=O)c2ccc(C)cc2)sc2cccc(OC)c21 | 10 | 1 | 75* | 15 | 10 | 1
CCc1nc2ccc(C(=O)Nc3cc(-c4ccccc4)ccc3OC)cn2c1N(CCN(C)C)CC1CC1 | 30 | 30* | -20 | 42 | -17 | -4
CCCCNc1ccc(C(F)(F)F)cc1S(=O)(=O)NCCc1ccc(F)cc1 | 58 | -2 | 72* | 12 | -1 | -6
C[C@@H]1CN([C@@H](C)CO)C(=O)c2c(c3ccccc3n2C)-c2ccccc2CO[C@@H]1CN(C)Cc1cccc(C(F)(F)F)c1 | 56 | 1 | . | 2 | 28 | .
CN(C(=O)COC(=O)c1cc(-c2ccc(Cl)s2)nc2ccccc12)C1CCS(=O)(=O)C1 (stereo not given) | 26 | 6 | 4 | -17 | -13 | -1
Cc1noc(C)c1S(=O)(=O)Nc1ccc2c(c1)C(=O)N([C@@H](C)CO)C[C@@H](C)[C@@H](CN(C)C(=O)Nc1ccc(C(F)(F)F)cc1)OCCCC[C@@H](C)O2 | 26 | -4 | 13[16.7 µM] | 6 | . | .
C[C@H](CO)N1C[C@H](C)[C@H](CN(C)C(=O)C2CCCCC2)OCc2cn(nn2)CCCC1=O | . | -1 | 9[16.7 µM] | -4 | -6 | .
COc1ccc(C(=O)Oc2ccc(F)cc2C(=O)/C=C/c2ccc(OC)c(OC)c2)cc1 | -5 | . | -38 | . | -8 | 10
CCC(=O)N1[C@@H]2c3ccc(-c4ccccc4)c(=O)n3C[C@H]1[C@H](CO)[C@H]2C(=O)N(C)C | -11 | 0 | . | -1 | . | .
c1ccc(CNc2ncnc3sccc23)cc1 | 12 | -4 | 21 | . | -5 | -4
C[C@@H]1CN([C@H](C)CO)C(=O)c2cccc(N(C)C)c2O[C@@H]1CN(C)S(=O)(=O)c1cn(C)cn1 | 2 | -2 | 0[16.7 µM] | -3 | 3 | .
O=C1c2cccc3c(O)ccc(c23)C(=O)N1c1ccc(Cl)cc1 | 102* | -7 | 15 | 26 | 3 | -5
SMILES | PAX8 inh HTS | MLL AF4-AF9 inh | HIV Env fusion | EWS-Fli inh | FN deposit inh | Glyco luc inh
CC1C=CC(C)C(C(=O)c2ccccc2)C1C(=O)c1ccccc1 (stereo not given) | -6 | -4 | 15 | 12 | . | -5
Cn1c(Cl)cnc1C1CC(=O)c2cc(Cl)ccc2O1 (stereo not given) | 72* | . | -258 | . | 1 | 18
Cc1ccc(C(=O)Nc2cc(S(=O)(=O)N3CCOCC3)ccc2N2CCCC2)cc1 | 14 | -7 | . | 6 | 5 | 45*
CC=Cc1ccc2n(c1=O)C[C@H]1[C@H](CO)[C@@H](C(=O)NCCC)N(C(=O)c3cccnc3)[C@@H]21 (mixture of isomers) | . | -1 | . | -4 | . | .
O=C(NC1CCCCC1)C(c1ccc(Cl)cc1)N(C(=O)c1cnccn1)c1ccc2c(c1)OCO2 (stereo not given) | . | . | 83* | . | -6 | 3
CCN1CCN(Cc2c(O)ccc3c2O/C(=C\C=C\c2ccccc2)C3=O)CC1 | 50 | 18 | -70 | 9 | -3 | -1
Cn1c2ccccc2c(=O)c2ccc(C#CC3(O)CCCCC3)cc21 | 9 | -7 | -35 | 57* | 7 | -13
C[C@@H]1CN([C@H](C)CO)C(=O)c2cc(C#Cc3ccccc3)cnc2O[C@@H]1CN(C)CC1CCOCC1 | . | 3 | 5[16.7 µM] | 1 | . | .
Cc1c(NC(=O)c2ccc(S(=O)(=O)N(C)c3ccccc3)cc2)c(=O)n(-c2ccccc2)n1C | -10 | 5 | 17 | 4 | 4 | 0
O=C(Nc1ccc(S(=O)(=O)N2CCN(Cc3ccccc3)CC2)cc1)c1cnccn1 | . | . | 95* | . | 16 | -3
Cc1ccc(-n2c(-c3ccccc3)c[n+]3c2CCc2ccccc2-3)c(C)c1 | 91* | 1 | 25 | 35 | -8 | 11
